Among the data in ChEMBL document CHEMBL2311311, “Synthesis and in vitro activity of 1,2,4-triazole-ciprofloxacin hybrids against drug-susceptible and drug-resistant bacteria” (Eur J Med Chem, 2013) are MIC, MBC and Ratio values, retold here.

Molecules are shown by their SMILES. Converted amounts (≈) assume the structure as drawn.

Holding throughout (type): functional
In assay [1] the test system is Staphylococcus epidermidis. The experiment in a line: Antimicrobial activity against Staphylococcus epidermidis ATCC 12228 by broth microdilution method. In short, it runs like this:
(§1)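 Inocula were saline (0.85% NaCl) suspensions at 0.5 McFarland (150 × 10⁶ CFU/mL). Compounds were first screened by agar dilution on Mueller-Hinton agar, and active ones then went to broth microdilution. MIC is the lowest concentration inhibiting growth. The negative control was medium containing DMSO at the final concentration, without compound.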

Another assay deals with Escherichia coli. Put plainly: Antimicrobial activity against Escherichia coli ATCC 25922 by broth microdilution method. In short, it runs like this: as §1
On the technique in general: In broth dilution the organism is exposed to a series of concentrations in liquid medium.

A further assay relates to Bacillus subtilis. The experiment in a line: Antimicrobial activity against Bacillus subtilis ATCC 6633 by broth microdilution method. In short, it runs like this: as §1
For the next assay, the system named is Proteus mirabilis. The experiment in a line: Antimicrobial activity against Proteus mirabilis ATCC 12453 by broth microdilution method. The method, boiled down: as §1
For the next assay, the system named is Micrococcus luteus. The experiment in a line: Antimicrobial activity against Micrococcus luteus ATCC 10240 by broth microdilution method. In short, it runs like this:
as §1

A further assay deals with Bacillus cereus. Put plainly: Antimicrobial activity against Bacillus cereus ATCC 10876 by broth microdilution method. In short, it runs like this:
as §1

The next assay has as its system Pseudomonas aeruginosa. The experiment in a line: Antimicrobial activity against Pseudomonas aeruginosa ATCC 9027 by broth microdilution method. In short, it runs like this:
as §1

For assay [2], the system named is Staphylococcus aureus. Put plainly: Antimicrobial activity against methicillin-resistant Staphylococcus aureus 14001 by broth microdilution method. In short, it runs like this: (§2)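 Inoculum in sterile saline (0.85% NaCl), adjusted to 0.5 McFarland (150 × 10⁶ CFU/mL). Compounds first screened by agar dilution on Mueller-Hinton agar, then titrated by broth microdilution. Medium with DMSO at the final concentration and no compound served as negative control. MIC is the lowest concentration inhibiting growth. MBC is the lowest concentration giving >99.9% reduction in CFU of the initial inoculum.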

Assay [3] concerns Staphylococcus aureus. The experiment in a line: Antimicrobial activity against Staphylococcus aureus ATCC 25923 by broth microdilution method. In short, it runs like this:
as §1

Assay [4] deals with Staphylococcus aureus. The experiment in a line: Ratio of MBC to MIC for methicillin-resistant Staphylococcus aureus 14001 by broth microdilution method. The method, boiled down:
as §2

Broadly, the MIC is the least concentration at which growth counts as inhibited. The term MBC denotes the lowest tested concentration that kills the bacteria rather than only halting them. As for `O=C(O)c1cn(C2CC2)c2cc(N3CCN(Cn4nc(-c5cccc(Cl)c5)n(-c5cccc(I)c5)c4=S)CC3)c(F)cc2c1=O`, the MIC stood at 1.29 µM (≈ 0.977 µg/mL) in assay [1]; 0.02 µM (≈ 0.0151 µg/mL) in the assay on Escherichia coli; 0.04 µM (≈ 0.0303 µg/mL) with Bacillus subtilis; 0.04 µM (≈ 0.0303 µg/mL) against Proteus mirabilis; 2.58 µM (≈ 1.95 µg/mL) against Micrococcus luteus; 0.16 µM (≈ 0.121 µg/mL) against Bacillus cereus. Also, the MIC came to 0.16 µM (≈ 0.121 µg/mL) in the assay with Pseudomonas aeruginosa, 0.64 µM (≈ 0.484 µg/mL) with Staphylococcus aureus [2] and 1.29 µM (≈ 0.977 µg/mL) with Staphylococcus aureus [3]. The same compound yielded an MBC in the assay with Staphylococcus aureus [2] of 5.16 µM (≈ 3.91 µg/mL). In addition, the Ratio in the assay on Staphylococcus aureus [4] was 8.
For the compound `CCCCCCn1c(-c2cccc(Cl)c2)nn(CN2CCN(c3cc4c(cc3F)c(=O)c(C(=O)O)cn4C3CC3)CC2)c1=S`, the MIC turned out to be 1.53 µM (≈ 0.978 µg/mL) in assay [1]; 0.047 µM (≈ 0.03 µg/mL) against Escherichia coli; 0.19 µM (≈ 0.121 µg/mL) with Bacillus subtilis; 0.19 µM (≈ 0.121 µg/mL) in the assay with Proteus mirabilis; 3.05 µM (≈ 1.95 µg/mL) against Micrococcus luteus; 0.77 µM (≈ 0.492 µg/mL) in the assay on Bacillus cereus. Moreover, the MIC worked out at 0.77 µM (≈ 0.492 µg/mL) against Pseudomonas aeruginosa, 1.53 µM (≈ 0.978 µg/mL) in the assay on Staphylococcus aureus [2] and 1.53 µM (≈ 0.978 µg/mL) against Staphylococcus aureus [3]. In addition, the MBC against Staphylococcus aureus [2] is 3.05 µM (≈ 1.95 µg/mL). For the same compound, the Ratio with Staphylococcus aureus [4] turned out to be 2.
In the case of `O=C(O)c1cn(C2CC2)c2cc(N3CCN(Cn4ncn(-c5cccc(I)c5)c4=S)CC3)c(F)cc2c1=O`, the MIC in assay [1] was 6.05 µM (≈ 3.91 µg/mL); against Escherichia coli, 0.093 µM (≈ 0.0601 µg/mL); in the assay with Bacillus subtilis, 0.37 µM (≈ 0.239 µg/mL); against Proteus mirabilis it was 0.18 µM (≈ 0.116 µg/mL); with Micrococcus luteus it was 24.2 µM (≈ 15.6 µg/mL); against Bacillus cereus it was 3.02 µM (≈ 1.95 µg/mL). For the same compound, the MIC against Pseudomonas aeruginosa stood at 1.52 µM (≈ 0.983 µg/mL); against Staphylococcus aureus [2], 6.05 µM (≈ 3.91 µg/mL); against Staphylococcus aureus [3], 12.1 µM (≈ 7.81 µg/mL). Also, the MBC in the assay with Staphylococcus aureus [2] was 12.1 µM (≈ 7.81 µg/mL). For the same compound, in the assay with Staphylococcus aureus [4], the Ratio stood at 2.
For the compound `O=C(O)c1cn(C2CC2)c2cc(N3CCN(Cn4nc(-c5cccc(Cl)c5)n(-c5cc(Cl)cc(Cl)c5)c4=S)CC3)c(F)cc2c1=O`, the MIC in [1] was 22.3 µM (≈ 15.6 µg/mL); with Escherichia coli, 0.7 µM (≈ 0.49 µg/mL); in the assay on Bacillus subtilis it was 1.4 µM (≈ 0.98 µg/mL); in the assay on Proteus mirabilis, 0.7 µM (≈ 0.49 µg/mL); against Micrococcus luteus it was 44.6 µM (≈ 31.2 µg/mL); in the assay with Bacillus cereus it was 5.58 µM (≈ 3.91 µg/mL). Further, the results for the MIC in the assay with Pseudomonas aeruginosa, in the assay with Staphylococcus aureus [2] and against Staphylococcus aureus [3] were 11.2 µM (≈ 7.81 µg/mL), 22.3 µM (≈ 15.6 µg/mL) and 22.3 µM (≈ 15.6 µg/mL), respectively. This compound also registered an MBC with Staphylococcus aureus [2] of 44.6 µM (≈ 31.2 µg/mL). Further, the Ratio in the assay on Staphylococcus aureus [4] is 2.
`COc1ccc(-n2c(-c3cccc(Cl)c3)nn(CN3CCN(c4cc5c(cc4F)c(=O)c(C(=O)O)cn5C4CC4)CC3)c2=S)cc1`: the MIC came to 1.48 µM (≈ 0.979 µg/mL) in assay [1]; 0.023 µM (≈ 0.0152 µg/mL) against Escherichia coli; 0.09 µM (≈ 0.0595 µg/mL) against Bacillus subtilis; 0.023 µM (≈ 0.0152 µg/mL) with Proteus mirabilis; 2.95 µM (≈ 1.95 µg/mL) against Micrococcus luteus; 0.36 µM (≈ 0.238 µg/mL) against Bacillus cereus. The MIC with Pseudomonas aeruginosa stood at 0.36 µM (≈ 0.238 µg/mL); against Staphylococcus aureus [2], 0.74 µM (≈ 0.489 µg/mL); with Staphylococcus aureus [3] it was 1.48 µM (≈ 0.979 µg/mL). This compound registered an MBC against Staphylococcus aureus [2] of 0.74 µM (≈ 0.489 µg/mL). Besides, in the assay on Staphylococcus aureus [4], the Ratio turned out to be 1.
On to `O=C(O)c1cn(C2CC2)c2cc(N3CCN(Cn4nc(-c5cccc(Cl)c5)n(-c5ccc(Br)cc5)c4=S)CC3)c(F)cc2c1=O`, for which the MIC worked out at 5.51 µM (≈ 3.91 µg/mL) in assay [1]; 0.084 µM (≈ 0.0596 µg/mL) against Escherichia coli; 0.34 µM (≈ 0.241 µg/mL) against Bacillus subtilis; 0.17 µM (≈ 0.121 µg/mL) in the assay on Proteus mirabilis; 10.1 µM (≈ 7.17 µg/mL) in the assay on Micrococcus luteus; 1.38 µM (≈ 0.98 µg/mL) against Bacillus cereus. The MIC was 1.38 µM (≈ 0.98 µg/mL) in the assay on Pseudomonas aeruginosa, 2.76 µM (≈ 1.96 µg/mL) in the assay with Staphylococcus aureus [2] and 5.51 µM (≈ 3.91 µg/mL) in the assay with Staphylococcus aureus [3]. The MBC in the assay on Staphylococcus aureus [2] was determined as 5.51 µM (≈ 3.91 µg/mL). The Ratio in the assay with Staphylococcus aureus [4] was found to be 2.
`O=C(O)c1cn(C2CC2)c2cc(N3CCNCC3)c(F)cc2c1=O` [CIPROFLOXACIN]: the MIC in assay [1] was 1.48 µM (≈ 0.49 µg/mL); with Escherichia coli, 0.024 µM (≈ 0.00795 µg/mL); against Bacillus subtilis, 0.09 µM (≈ 0.0298 µg/mL); against Proteus mirabilis, 0.045 µM (≈ 0.0149 µg/mL); in the assay on Micrococcus luteus, 5.88 µM (≈ 1.95 µg/mL); against Bacillus cereus it was 0.36 µM (≈ 0.119 µg/mL). Further, the MIC in the assay on Pseudomonas aeruginosa stood at 0.72 µM (≈ 0.239 µg/mL); against Staphylococcus aureus [2], 1.48 µM (≈ 0.49 µg/mL); with Staphylococcus aureus [3], 2.96 µM (≈ 0.981 µg/mL). Moreover, the MBC against Staphylococcus aureus [2] was 5.92 µM (≈ 1.96 µg/mL). Besides, the Ratio in the assay with Staphylococcus aureus [4] is reported as 4.
For `O=C(O)c1cn(C2CC2)c2cc(N3CCN(Cn4nc(-c5cccc(Cl)c5)n(-c5ccc(F)cc5F)c4=S)CC3)c(F)cc2c1=O`, the MIC in [1] came to 0.73 µM (≈ 0.487 µg/mL); with Escherichia coli it was 0.022 µM (≈ 0.0147 µg/mL); with Bacillus subtilis, 0.09 µM (≈ 0.06 µg/mL); in the assay on Proteus mirabilis, 0.022 µM (≈ 0.0147 µg/mL); against Micrococcus luteus, 2.92 µM (≈ 1.95 µg/mL); with Bacillus cereus it was 0.18 µM (≈ 0.12 µg/mL). Besides, the MIC was determined as 0.36 µM (≈ 0.24 µg/mL) in the assay with Pseudomonas aeruginosa, 0.73 µM (≈ 0.487 µg/mL) in the assay on Staphylococcus aureus [2] and 0.73 µM (≈ 0.487 µg/mL) with Staphylococcus aureus [3]. The MBC against Staphylococcus aureus [2] came out at 0.73 µM (≈ 0.487 µg/mL). For the same compound, the Ratio in the assay with Staphylococcus aureus [4] is listed as 1.
Consider `CCCCn1c(-c2cccc(Cl)c2)nn(CN2CCN(c3cc4c(cc3F)c(=O)c(C(=O)O)cn4C3CC3)CC2)c1=S`, for which the MIC in assay [1] is 1.6 µM (≈ 0.978 µg/mL); in the assay on Escherichia coli, 0.098 µM (≈ 0.0599 µg/mL); in the assay with Bacillus subtilis it was 0.2 µM (≈ 0.122 µg/mL); against Proteus mirabilis, 0.098 µM (≈ 0.0599 µg/mL); in the assay on Micrococcus luteus, 6.4 µM (≈ 3.91 µg/mL); in the assay with Bacillus cereus, 0.39 µM (≈ 0.238 µg/mL). The values for the MIC in the assay on Pseudomonas aeruginosa, with Staphylococcus aureus [2] and in the assay on Staphylococcus aureus [3] were 0.8 µM (≈ 0.489 µg/mL), 1.6 µM (≈ 0.978 µg/mL) and 3.19 µM (≈ 1.95 µg/mL), respectively. Moreover, in the assay on Staphylococcus aureus [2], the MBC was 1.6 µM (≈ 0.978 µg/mL). For the same compound, the Ratio in the assay with Staphylococcus aureus [4] is 1.
